# ChEMBL document CHEMBL4665633, “Cereblon versus VHL: Hijacking E3 ligases against each other using PROTACs” (Bioorg Med Chem, 2019)
# Activity calls are given as the source filed them. The calls are words filed in the database; no cut-off is given here.
# Key:
# Type in all cases: cell-based
# [1] = target: T1, Protein cereblon/von Hippel-Lindau disease tumor suppressor (Homo sapiens, UniProt P40337+Q96SW2); assay: Protac activity at VHL/CRBN in HEK293 cells assessed as CRBN protein abundance at 1 uM after 12 hrs by Western blot analysis relative to DMSO
# Summary of the method: (§1)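 HEK293 cells (DMEM, 10% FBS, penicillin/streptomycin, L-glutamine; 37 °C, 5% CO2; ≤30 passages) seeded at 1 × 10⁶ per well overnight, then treated with compound at 0.1% v/v final DMSO. Cells were lysed in RIPA with protease inhibitors and benzonase, then clarified. Equal Bradford-quantified protein was immunoblotted for CRBN/VHL. Bands were normalised to β-tubulin and expressed as % of mean 0.1% DMSO vehicle.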
# Target sequence in this assay (P40337 whole entry, looked up): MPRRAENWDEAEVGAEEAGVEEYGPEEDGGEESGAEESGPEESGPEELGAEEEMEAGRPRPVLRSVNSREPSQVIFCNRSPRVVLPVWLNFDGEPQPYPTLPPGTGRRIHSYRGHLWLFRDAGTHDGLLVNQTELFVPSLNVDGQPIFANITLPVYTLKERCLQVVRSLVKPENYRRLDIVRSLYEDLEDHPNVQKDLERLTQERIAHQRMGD
# Target sequence in this assay (Q96SW2 whole entry, looked up): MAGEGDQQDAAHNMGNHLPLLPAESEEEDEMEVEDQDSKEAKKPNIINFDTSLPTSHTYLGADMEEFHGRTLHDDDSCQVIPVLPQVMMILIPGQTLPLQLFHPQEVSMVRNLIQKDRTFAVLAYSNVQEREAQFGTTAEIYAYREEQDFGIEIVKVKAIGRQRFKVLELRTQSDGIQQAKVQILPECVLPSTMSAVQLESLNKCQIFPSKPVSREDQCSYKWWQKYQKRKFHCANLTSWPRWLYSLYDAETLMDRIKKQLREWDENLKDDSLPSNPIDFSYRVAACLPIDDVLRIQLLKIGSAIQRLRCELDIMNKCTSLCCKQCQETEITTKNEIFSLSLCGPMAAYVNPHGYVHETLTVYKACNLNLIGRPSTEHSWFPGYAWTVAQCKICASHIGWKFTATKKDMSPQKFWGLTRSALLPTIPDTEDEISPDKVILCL
# [2] = target: T1, Protein cereblon/von Hippel-Lindau disease tumor suppressor; assay: Protac activity at VHL/CRBN in human HeLa cells assessed as pVHL19 protein abundance at 10000 nM after 4 hrs by Western blot analysis relative to DMSO
# Summary of the method: (§2)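 HeLa cells (5 × 10⁵, DMEM + 10% FBS, 37 °C, 5% CO₂, ≤30 passages) seeded overnight, then treated 4 h with compound at single or graded concentrations (0.1% v/v DMSO final). RIPA lysates equalised by Bradford; SDS-PAGE and anti-CRBN/anti-VHL immunoblots; bands normalised to β-tubulin and expressed as % of mean DMSO vehicle. DC₅₀ from fit of band intensity versus log[concentration].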
# Target sequence in this assay (P40337 whole entry, looked up): as the sequence (P40337 whole entry, looked up) above
# Target sequence in this assay (Q96SW2 whole entry, looked up): as the sequence (Q96SW2 whole entry, looked up) above
# [3] = target: T1, Protein cereblon/von Hippel-Lindau disease tumor suppressor; assay: Protac activity at VHL/CRBN in HEK293 cells assessed as pVHL30 protein abundance at 1 uM after 2 hrs by Western blot analysis relative to DMSO; summary of the method: as §1
# Target sequence in this assay (P40337 whole entry, looked up): as the sequence (P40337 whole entry, looked up) above
# Target sequence in this assay (Q96SW2 whole entry, looked up): as the sequence (Q96SW2 whole entry, looked up) above
# [4] = target: T1, Protein cereblon/von Hippel-Lindau disease tumor suppressor; assay: Protac activity at VHL/CRBN in HEK293 cells assessed as pVHL19 protein abundance at 500 nM after 4 hrs by Western blot analysis relative to DMSO; summary of the method: as §1
# Target sequence in this assay (P40337 whole entry, looked up): as the sequence (P40337 whole entry, looked up) above
# Target sequence in this assay (Q96SW2 whole entry, looked up): as the sequence (Q96SW2 whole entry, looked up) above
# [5] = target: T1, Protein cereblon/von Hippel-Lindau disease tumor suppressor; assay: Protac activity at VHL/CRBN in HEK293 cells assessed as induction of CRBN protein degradation after 4 hrs by Western blot analysis
# Summary of the method: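 HEK293 cells seeded at 1 × 10⁶ per well overnight, exposed 4 h to a compound concentration series (0.1% v/v final DMSO), lysed in RIPA, and immunoblotted on equal Bradford-quantified protein. CRBN bands were normalised to β-tubulin and expressed relative to mean DMSO vehicle. DC50 was estimated by fitting band intensity against log[concentration].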
# Target sequence in this assay (P40337 whole entry): as the sequence (P40337 whole entry, looked up) above
# Target sequence in this assay (Q96SW2 whole entry): as the sequence (Q96SW2 whole entry, looked up) above
# [6] = target: T1, Protein cereblon/von Hippel-Lindau disease tumor suppressor; assay: Protac activity at VHL/CRBN in HEK293 cells assessed as CRBN protein abundance at 100 nM after 4 hrs by Western blot analysis relative to DMSO; summary of the method: as §1
# Target sequence in this assay (P40337 whole entry, looked up): as the sequence (P40337 whole entry, looked up) above
# Target sequence in this assay (Q96SW2 whole entry, looked up): as the sequence (Q96SW2 whole entry, looked up) above
# [7] = target: T1, Protein cereblon/von Hippel-Lindau disease tumor suppressor; assay: Protac activity at VHL/CRBN in human HeLa cells assessed as pVHL19 protein abundance at 1000 nM after 4 hrs by Western blot analysis relative to DMSO; summary of the method: as §2
# Target sequence in this assay (P40337 whole entry, looked up): as the sequence (P40337 whole entry, looked up) above
# Target sequence in this assay (Q96SW2 whole entry, looked up): as the sequence (Q96SW2 whole entry, looked up) above
# [8] = target: T1, Protein cereblon/von Hippel-Lindau disease tumor suppressor; assay: Protac activity at VHL/CRBN in human HeLa cells assessed as pVHL30 protein abundance at 5 nM after 4 hrs by Western blot analysis relative to DMSO; summary of the method: as §2
# [9] = target: T1, Protein cereblon/von Hippel-Lindau disease tumor suppressor; assay: Protac activity at VHL/CRBN in human HeLa cells assessed as pVHL19 protein abundance at 1 uM after 12 hrs by Western blot analysis relative to DMSO
# Summary of the method: (§3)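 HeLa cells seeded overnight, then exposed to 1 µM compound (0.1% v/v DMSO final) over a time course. Cells were DPBS-washed and RIPA-lysed with protease inhibitors and benzonase; equal protein was loaded. Immunoblots for CRBN and VHL isoforms were quantified against β-tubulin and reported relative to the averaged 0.1% DMSO vehicle.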
# [10] = target: T1, Protein cereblon/von Hippel-Lindau disease tumor suppressor; assay: Protac activity at VHL/CRBN in HEK293 cells assessed as CRBN protein abundance at 5000 nM after 4 hrs by Western blot analysis relative to DMSO; summary of the method: as §1
# [11] = target: T1, Protein cereblon/von Hippel-Lindau disease tumor suppressor; assay: Protac activity at VHL/CRBN in human HeLa cells assessed as pVHL19 protein abundance at 5000 nM after 4 hrs by Western blot analysis relative to DMSO; summary of the method: as §2
# [12] = target: T1, Protein cereblon/von Hippel-Lindau disease tumor suppressor; assay: Protac activity at VHL/CRBN in human HeLa cells assessed as pVHL19 protein abundance at 500 nM after 4 hrs by Western blot analysis relative to DMSO; summary of the method: as §2
# [13] = target: T1, Protein cereblon/von Hippel-Lindau disease tumor suppressor; assay: Protac activity at VHL/CRBN in human HeLa cells assessed as pVHL19 protein abundance at 1 uM after 24 hrs by Western blot analysis relative to DMSO; summary of the method: as §3
# [14] = target: T1, Protein cereblon/von Hippel-Lindau disease tumor suppressor; assay: Protac activity at VHL/CRBN in human HeLa cells assessed as induction of VHL degradation at 1 uM after 4 hrs by Western blot analysis; summary of the method: as §2
# [15] = target: T1, Protein cereblon/von Hippel-Lindau disease tumor suppressor; assay: Protac activity at VHL/CRBN in HEK293 cells assessed as CRBN protein abundance at 500 nM after 4 hrs by Western blot analysis relative to DMSO; summary of the method: as §1
# [16] = target: T1, Protein cereblon/von Hippel-Lindau disease tumor suppressor; assay: Protac activity at VHL/CRBN in HEK293 cells assessed as pVHL30 protein abundance at 5 nM after 4 hrs by Western blot analysis relative to DMSO; summary of the method: as §1
# [17] = target: T1, Protein cereblon/von Hippel-Lindau disease tumor suppressor; assay: Protac activity at VHL/CRBN in human HeLa cells assessed as CRBN protein abundance at 1 uM after 4 hrs by Western blot analysis relative to DMSO; summary of the method: as §3
# [18] = target: T1, Protein cereblon/von Hippel-Lindau disease tumor suppressor; assay: Protac activity at VHL/CRBN in HEK293 cells assessed as pVHL30 protein abundance at 1 uM after 4 hrs by Western blot analysis relative to DMSO; summary of the method: as §1
# [19] = target: T1, Protein cereblon/von Hippel-Lindau disease tumor suppressor; assay: Protac activity at VHL/CRBN in human HeLa cells assessed as reduction in CRBN protein level at 10 nM after 4 hrs by Western blot analysis
# Summary of the method: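 HeLa cells (ATCC; DMEM, 10% FBS, pen/strep, L-glutamine; 37 °C, 5% CO2; ≤30 passages; mycoplasma-tested) are seeded at 5 × 10⁵ per well overnight, then treated for 4 h with 0.1% v/v DMSO final. Lysis is in RIPA with protease inhibitors and benzonase, and equal protein (Bradford) is loaded. CRBN is immunoblotted, normalized to β-tubulin and expressed as % of mean DMSO vehicle.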
# [20] = target: T1, Protein cereblon/von Hippel-Lindau disease tumor suppressor; assay: Protac activity at VHL/CRBN in human HeLa cells assessed as pVHL19 protein abundance at 1 uM after 2 hrs by Western blot analysis relative to DMSO; summary of the method: as §3
# [21] = target: T1, Protein cereblon/von Hippel-Lindau disease tumor suppressor; assay: Protac activity at VHL/CRBN in HEK293 cells assessed as pVHL19 protein abundance at 1000 nM after 4 hrs by Western blot analysis relative to DMSO; summary of the method: as §1
# [22] = target: T1, Protein cereblon/von Hippel-Lindau disease tumor suppressor; assay: Protac activity at VHL/CRBN in human HeLa cells assessed as hook effect at > 1 uM
# [23] = target: T1, Protein cereblon/von Hippel-Lindau disease tumor suppressor; assay: Protac activity at VHL/CRBN in HEK293 cells assessed as pVHL19 protein abundance at 1 uM after 4 hrs by Western blot analysis relative to DMSO; summary of the method: as §1
# [24] = target: T1, Protein cereblon/von Hippel-Lindau disease tumor suppressor; assay: Protac activity at VHL/CRBN in human HeLa cells assessed as CRBN protein abundance at 50 nM after 4 hrs by Western blot analysis relative to DMSO; summary of the method: as §2
# [25] = target: T1, Protein cereblon/von Hippel-Lindau disease tumor suppressor; assay: Protac activity at VHL/CRBN in human HeLa cells assessed as pVHL19 protein abundance at 100 nM after 4 hrs by Western blot analysis relative to DMSO; summary of the method: as §2
# [26] = target: T1, Protein cereblon/von Hippel-Lindau disease tumor suppressor; assay: Protac activity at VHL/CRBN in human HeLa cells assessed as pVHL19 protein abundance at 1 uM after 1 hr by Western blot analysis relative to DMSO; summary of the method: as §3
smiles,measurement,setting,value
Cc1ncsc1-c1ccc(CNC(=O)[C@@H]2C[C@@H](O)CN2C(=O)[C@@H](NC(=O)COCCCCCOCCOCCCCCOCC(=O)NCCNc2cccc3c2C(=O)N(C2CCC(=O)NC2=O)C3=O)C(C)(C)C)cc1 (stereo partly specified),Activity,[1],6%
same,Activity,[2],124%
same,Activity,[3],87%
same,Activity,[4],113%
same,DC50,[5],230 nM
same,Activity,[6],63%
same,Activity,[7],110%
same,Activity,[8],61%
same,Activity,[9],93%
same,Activity,[10],25%
same,Activity,[11],115%
same,Activity,[12],106%
same,Activity,[13],100%
same,Activity,[14],inactive
same,Activity,[15],27%
same,Activity,[16],117%
same,Activity,[17],19%
same,Activity,[18],98%
same,Activity,[19],inactive
same,Activity,[20],95%
same,Activity,[21],119%
same,Activity,[22],Active
same,Activity,[23],101%
same,Activity,[24],72%
same,Activity,[25],108%
same,Activity,[26],100%
